In general, IC50 refers to the concentration that inhibits the measured activity by half. Higher therefore signals a need for much substance.

The source of these data is ChEMBL document CHEMBL1649387, “Synthesis and evaluation of quinonoid compounds against tumor cell lines” (Eur J Med Chem, 2011).

The test system of one test is PBMC. The experiment in a line: Cytotoxicity against human PBMC cells after 72 hrs by Alamar Blue assay. It is filed as cell-based.
For test [1], the system named is HL-60. The experiment in a line: Cytotoxicity against human HL60 cells after 72 hrs by MTT assay. To be noted: HL-60, 72 h. It counts as functional, cell-based.
In test [2] the test system is MDA-MB-435. As to the kind of experiment: Cytotoxicity against human MDA-MB-435 cells after 72 hrs by MTT assay. It is filed as functional, cell-based. The following applies: MDA-MB-435, 72 h.
In test [3] the test system is HCT-8. The experiment in a line: Cytotoxicity against human HCT8 cells after 72 hrs by MTT assay. It is filed as functional, cell-based. The following applies: HCT-8, 72 h. (Formazan colour is commonly taken as a measure of viable cells.)
Test [4] deals with SF-295. As to the kind of experiment: Cytotoxicity against human SF295 cells after 72 hrs by MTT assay. It counts as functional, cell-based. The following applies: SF-295, 72 h.
For test [5], the system named is HL-60. As to the kind of experiment: Induction of apoptosis in human HL60 cells assessed as apoptotic nuclei at 5 uM after 24 hrs by acridine orange/ethidium bromide staining based fluorescence microscopy. It counts as functional. The method, boiled down: (§1)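 Cells exposed 24 h, with or without 24 h pretreatment with 1-bromoheptane. Cell suspension mixed with acridine orange/ethidium bromide (each 100 in PBS) and spread on slide. 300 cells counted per point by fluorescence microscopy to give % apoptotic cells. Mean ± S.E.M. of three experiments.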

In test [6] the test system is MDA-MB-435. The experiment in a line: Induction of apoptosis in human MDA-MB-435 cells assessed as apoptotic nuclei at 5 uM after 24 hrs by acridine orange/ethidium bromide staining based fluorescence microscopy. It counts as functional. Summed up:
as §1

Test [7] concerns HCT-8. The experiment in a line: Induction of apoptosis in human HCT8 cells assessed as apoptotic nuclei at 5 uM after 24 hrs by acridine orange/ethidium bromide staining based fluorescence microscopy. It counts as functional. The method, boiled down: as §1
Test [8] relates to SF-295. The experiment in a line: Induction of apoptosis in human SF295 cells assessed as apoptotic nuclei at 5 uM after 24 hrs by acridine orange/ethidium bromide staining based fluorescence microscopy. It is filed as functional. Summed up:
as §1

For test [9], the system named is HL-60. The experiment in a line: Induction of apoptosis in human HL60 cells assessed as apoptotic nuclei at 5 uM after 24 hrs by acridine orange/ethidium bromide staining based fluorescence microscopy in presence of 1-bromoheptane. It counts as functional. The method, boiled down:
as §1

Test [10] concerns MDA-MB-435. As to the kind of experiment: Induction of apoptosis in human MDA-MB-435 cells assessed as apoptotic nuclei at 5 uM after 24 hrs by acridine orange/ethidium bromide staining based fluorescence microscopy in presence of 1-bromoheptane. It is filed as functional. Summed up:
as §1

Test [11] concerns HCT-8. The experiment in a line: Induction of apoptosis in human HCT8 cells assessed as apoptotic nuclei at 5 uM after 24 hrs by acridine orange/ethidium bromide staining based fluorescence microscopy in presence of 1-bromoheptane. It counts as functional. The method, boiled down: as §1
In test [12] the test system is SF-295. As to the kind of experiment: Induction of apoptosis in human SF295 cells assessed as apoptotic nuclei at 5 uM after 24 hrs by acridine orange/ethidium bromide staining based fluorescence microscopy in presence of 1-bromoheptane. It counts as functional. The method, boiled down: as §1

As to `CCCC1=C(OC2(CCC)C(=O)C(=O)C3=C(CCCC3)C2=O)C(=O)C2=C(CCCC2)C1=O` (stereo not given), the IC50 in the test with PBMC, in the test with HL-60 [1], with MDA-MB-435 [2], in the test with HCT-8 [3] and in the test on SF-295 [4] was more than 11.4 µM each time. Besides, the Activity in the test with HL-60 [5] is 9.13%; in the test with MDA-MB-435 [6] it was 8.56%; in the test with HCT-8 [7], 9.27%; in the test with SF-295 [8], 11.73%; with HL-60 [9] it was 11.04%; in the test with MDA-MB-435 [10], 12.09%. Further, the values for the Activity in the test on HCT-8 [11] and with SF-295 [12] were 11.7% and 13.97%, respectively.
`C=CCC1=C(OC2(CC=C)C(=O)C(=O)c3ccccc3C2=O)C(=O)c2ccccc2C1=O` (stereo not given): the IC50 in the test on PBMC, with HL-60 [1], in the test on MDA-MB-435 [2], with HCT-8 [3] and in the test on SF-295 [4] was more than 11.7 µM each time. Moreover, the Activity was 3.91% with HL-60 [5]; 7.94% in the test on MDA-MB-435 [6]; 12.52% with HCT-8 [7]; 8.3% in the test on SF-295 [8]; 8.55% with HL-60 [9]; 11.36% with MDA-MB-435 [10]. Moreover, the Activity in the test with HCT-8 [11] was found to be 9.37%; in the test with SF-295 [12] it was 11.47%.
`CC(C)=CCC1=C(OC2(CC=C(C)C)C(=O)C(=O)c3ccccc3C2=O)C(=O)c2ccccc2C1=O` (stereo not given): the IC50 in the test on PBMC was more than 10.4 µM; with HL-60 [1] it was more than 10.4 µM; with MDA-MB-435 [2] it was more than 10.4 µM; in the test on HCT-8 [3], 9.76 µM; in the test on SF-295 [4] it was more than 10.4 µM. The Activity is 11.17% with HL-60 [5]; 4.72% in the test on MDA-MB-435 [6]; 8.52% in the test with HCT-8 [7]; 11.45% in the test with SF-295 [8]; 8.46% with HL-60 [9]; 5.82% in the test on MDA-MB-435 [10]. The Activity came out at 9.16% with HCT-8 [11] and 7.3% in the test on SF-295 [12].
As to `O=C1c2ccccc2C(=O)c2c1ccc1nc(-c3cccc(O)c3)[nH]c21`, the IC50 with PBMC, with HL-60 [1], in the test on MDA-MB-435 [2], in the test on HCT-8 [3] and in the test with SF-295 [4] was more than 14.7 µM each time. The Activity is reported as 10.49% in the test with HL-60 [5]; 12.51% in the test on MDA-MB-435 [6]; 12.73% with HCT-8 [7]; 13.51% with SF-295 [8]; 8.17% in the test with HL-60 [9]; 13.75% in the test on MDA-MB-435 [10]. The Activity is on record as 7.25% with HCT-8 [11] and 9.66% in the test with SF-295 [12].
Consider `O=C1c2ccccc2C(=O)c2c1ccc1nc(-c3ccccc3)[nH]c21`, for which the concentration for half-maximal inhibition (IC50) in the test on PBMC, in the test with HL-60 [1], with MDA-MB-435 [2], in the test on HCT-8 [3] and in the test with SF-295 [4] was more than 15.4 µM throughout. For the same compound, the Activity in the test with HL-60 [5] was determined as 12.59%; in the test with MDA-MB-435 [6] it was 9.02%; with HCT-8 [7], 10.35%; with SF-295 [8], 7.32%; in the test with HL-60 [9], 8.37%; in the test on MDA-MB-435 [10] it was 11.44%. The results for the Activity with HCT-8 [11] and in the test with SF-295 [12] were 8.11% and 9.17%, respectively.
